# Measured values of several laboratories.
# Organism: Mycobacterium tuberculosis
# Read-out: microbial growth
Structure (SMILES),technique,strain,time,MIC
COc1ccc(Cc2c(C)c(C#N)c3[nH]c4ccccc4n3c2=O)cc1,broth dilution,H37RV,,0.25 µg/mL
O=C1C(=NNc2nc(-c3ccccc3)cs2)C(N=Cc2ccccc2Cl)=NN1c1ccccc1,resazurin,H37RV,,25 µg/mL
CO[C@H]1/C=C/O[C@@]2(C)Oc3c(C)c(O)c4c(O)c(c(/C=N/N5CCN(C)CC5)c(O)c4c3C2=O)NC(=O)/C(C)=C\C=C\[C@H](C)[C@H](O)[C@@H](C)[C@@H](O)[C@@H](C)[C@H](OC(C)=O)[C@@H]1C,,ATCC27294 H37RV,,< 0.1 µg/mL
N=C(N)Cc1ccc(NC(=O)c2ccc(C(=O)Nc3ccc(CC(=N)N)cc3)cc2)cc1,,H37RV,7 days,1 µg/mL
CCc1nc2ccc(Cl)cn2c1C(=O)NCc1ccc(S(F)(F)(F)(F)F)cc1,,H37RV,5 days,0.014 µM
CC1CCCC2(C1)SCC(=O)N2NC(=O)c1[nH]c2ccc(Cl)cc2c1-c1ccccc1 (stereo not shown),,ATCC27294 H37RV,,16 µM
CC1=NN(CNc2c(O)c(S(=O)(=O)O)cc3ccccc23)C(=O)C1=NNn1c(-c2ccccc2)nc2ccccc2c1=O,resazurin,H37RV,,20.9 µM
COC(=O)c1cc(-c2cccc(NC(=O)Nc3ccc(Cl)cc3)c2)on1,,ATCC27294 H37RV,7 days,2 µg/mL
C[C@H]1COC2(CCN(c3nc(=O)c4cc(C(F)(F)F)cc([N+](=O)[O-])c4s3)CC2)O1,resazurin,H37RV,,< 0.39 µM
COC(=O)c1cc(-c2cccc(NC(=S)Nc3ccc(C#N)cc3)c2)on1,,ATCC27294 H37RV,7 days,2 µg/mL
Cc1ccc(C)n1-c1ccc(-c2nnc(-c3c(Cl)cccc3Cl)[nH]2)cc1,broth dilution,H37RV,21 days,8 µg/mL
O=C(Nc1cccc(-c2cc(C(=O)O)no2)c1)Nc1ccc(Cl)c(Cl)c1,,ATCC27294 H37RV,7 days,64 µg/mL
Nc1ncnc2c1ncn2[C@@H]1O[C@H](COS(N)(=O)=O)[C@@H](O)[C@H]1O,,H37RV,,0.16 µg/mL
COC(=O)c1cc(-c2cccc(NC(=S)Nc3ccc(C)cc3)c2)on1,,ATCC27294 H37RV,7 days,2 µg/mL
CC[C@@H](CO)NCCN[C@@H](CC)CO,,H37RV,5 days,6.6 µM
COC1C(O)C(n2ccc(=O)[nH]c2=O)OC1C(OC1OC(C(=O)NC2CCCCNC2=O)=CC(O)C1O)C(N)=O (stereo not shown),resazurin,H37RV,,12.5 µg/mL
COC(=O)c1cc(-c2cccc(NC(=O)Nc3cccc(Cl)c3)c2)on1,,ATCC27294 H37RV,7 days,0.5 µg/mL
CC[C@@H](CO)NCCN[C@@H](CC)CO,resazurin,H37RA,14 days,1 µg/mL
O=C(CNS(=O)(=O)c1ccc([N+](=O)[O-])cc1[N+](=O)[O-])N1CCN(C(c2ccc(F)cc2)c2ccc(F)cc2)CC1,,ATCC27294 H37RV,,25 µg/mL
CC(C)[C@H]1CO[C@]23CCN(Cc4ccc(C(F)(F)F)cc4)C[C@H]2CCC(=O)N13,resazurin,H37RV,7 days,0.13 µM
CN[C@H](CC(C)C)C(=O)N[C@H]1C(=O)N[C@@H](CC(N)=O)C(=O)N[C@H]2C(=O)N[C@H]3C(=O)N[C@H](C(=O)N[C@H](C(=O)O)c4cc(O)cc(O)c4-c4cc3ccc4O)[C@H](O)c3ccc(c(Cl)c3)Oc3cc2cc(c3O[C@@H]2O[C@H](CO)[C@@H](O)[C@H](O)[C@H]2O[C@H]2C[C@](C)(N)[C@H](O)[C@H](C)O2)Oc2ccc(cc2Cl)[C@H]1O,resazurin,H37RA,14 days,65 µg/mL
NNC(=O)c1ccncc1,broth dilution,H37RV,21 days,0.25 µg/mL
Cc1cn2c(C(=O)NCc3ccc(S(F)(F)(F)(F)F)cc3)c(C)nc2s1,resazurin,H37RV,,0.078 µM
COc1nc2ccc(Br)cc2cc1[C@@H](c1ccccc1)[C@@](O)(CCN(C)C)c1cccc2ccccc12,,,,0.06 µg/mL
C[C@@H]1CN2c3c(cc4c(N5CC[C@@H](O)C5)noc4c3F)CC3(C(=O)NC(=O)NC3=O)[C@H]2[C@H](C)N1C#N,,H37RV,,7.8 µM
O=C1C(=NNc2nc(-c3ccccc3)cs2)C(N=Cc2ccc([N+](=O)[O-])cc2)=NN1c1ccccc1,resazurin,H37RV,5 days,50.5 µM
O=C(C1CCCN(S(=O)(=O)c2ccccc2[N+](=O)[O-])C1)N1CCN(C(c2ccc(F)cc2)c2ccc(F)cc2)CC1 (stereo not shown),,ATCC27294 H37RV,,> 25 µg/mL
CO[C@H]1/C=C/O[C@@]2(C)Oc3c(C)c(O)c4c(O)c(c(/C=N/N5CCN(C)CC5)c(O)c4c3C2=O)NC(=O)/C(C)=C\C=C\[C@H](C)[C@H](O)[C@@H](C)[C@@H](O)[C@@H](C)[C@H](OC(C)=O)[C@@H]1C,,H37RA,,0.008 µg/mL
CC(C)(C)C1CCC2(CC1)SCC(=O)N2NC(=O)c1[nH]c2ccc(Cl)cc2c1-c1ccccc1 (stereo not shown),,ATCC27294 H37RV,,16 µM
CO[C@H]1/C=C/O[C@@]2(C)Oc3c(C)c(O)c4c(O)c(c(/C=N/N5CCN(C)CC5)c(O)c4c3C2=O)NC(=O)/C(C)=C\C=C\[C@H](C)[C@H](O)[C@@H](C)[C@@H](O)[C@@H](C)[C@H](OC(C)=O)[C@@H]1C,resazurin,H37RV,7 days,0.061 µM
CCCCCCC/C=C\[C@H](O)C#CC#C[C@@H](O)CC,resazurin,ATCC27294 H37RV,7 days,50.2 µg/mL
CCCCCCCCCCC[C@@H](C[C@@H]1OC(=O)[C@H]1CCCCCC)OC(=O)[C@H](CC(C)C)NC=O,resazurin,H37RA,,24 µg/mL
COC(=O)c1cc(-c2cccc(NC(=O)Nc3ccc(F)c(F)c3)c2)on1,,ATCC27294 H37RV,7 days,0.5 µg/mL
O=C1C(=NNc2nc(-c3ccccc3)cs2)C(N=Cc2ccc(Cl)cc2)=NN1c1ccccc1,resazurin,H37RV,5 days,51.5 µM
N#Cc1cc(C(F)(F)F)cc2c(=O)nc(N3CCN(CC4COC4)CC3)sc12,resazurin,H37RV,,> 2 µM
Cc1ccc(C)n1-c1ccc(-c2n[nH]c(=S)[nH]2)cc1,broth dilution,H37RV,21 days,2 µg/mL
NNC(=O)c1ccncc1,,H37RV,,0.05 µg/mL
O=[N+]([O-])c1cn2c(n1)OC[C@@H](OCc1ccc(N3CCCCC3)cc1)C2,,H37RV,,0.4 to 0.8 µg/mL
CC(C)CC=CC=CC(=O)NC(CC(N)=O)C(=O)NC1C(=O)NC(c2ccc(O)cc2)C(=O)NC(CCCN)C(=O)NC(C(C)O)C(=O)NC(c2ccc(O)cc2)C(=O)NC(c2ccc(O)cc2)C(=O)NC(C(C)O)C(=O)NC(Cc2ccccc2)C(=O)NC(CCCN)C(=O)NC(c2ccc(OC3OC(CO)C(O)C(O)C3OC3OC(CO)C(O)C(O)C3O)cc2)C(=O)NC(C(C)O)C(=O)NC(c2ccc(O)cc2)C(=O)NCC(=O)NC(CC(C)C)C(=O)NC(C)C(=O)NC(c2ccc(O)c(Cl)c2)C(=O)OC1C(N)=O (stereo not shown),,H37RV,14 days,6.25 to 12.5 µg/mL
CCCCCCNC(=S)Nc1cccc(-c2cc(C(=O)OC)no2)c1,,ATCC27294 H37RV,7 days,2 µg/mL
O=C1C(=NNc2nc(-c3ccccc3)cs2)C(N=Cc2cccc(Cl)c2)=NN1c1ccccc1,resazurin,H37RV,5 days,12.9 µM
COC(=O)c1cc(-c2ccc(NC(=O)Nc3ccc(Cl)c(Cl)c3)cc2)on1,,ATCC27294 H37RV,7 days,0.5 µg/mL
Cc1ccc(NC(=O)c2ccccc2)cc1Nc1nccn1-c1cc(NC2CCCC2)ncn1,,W4,,> 20 µM
